Measured values reported in article PMC4291291 (European journal of medicinal chemistry, 2014).
In brackets after ≈: the same amount, converted by molar mass.

Legend:
[1] = test system: bioactivity of mevalonate; settings: 200 μM concentration; cited from earlier work
[2] = Stability in human plasma at 37 °C; type: in vitro ADME
[3] = Enantiomeric ratio during incubation with human plasma; type: in vitro ADME; settings: Chiral Cel OD-H
Outline: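 Test compound (100 mM acetonitrile stock) added to human plasma, which was diluted with distilled water and pre-warmed 5 min, then incubated at 37 °C. At t1/4 and t1/2, portions were quenched with acetonitrile and run on HPLC with a Chiral Cel OD-H column; LC/MS also used. Ratio taken from each enantiomer's peak integration.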

[4] = test system: Streptococcus pneumoniae strain TIGR4; test: Minimal inhibitory concentration; type: cell-based
Stability in PBS buffer = type: physicochemical; settings: pH 7.4
Outline: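 Test compound (10 mM acetonitrile stock, diluted 1:10) incubated in PBS pH 7.4 at 37 °C. Aliquots were taken at various times and injected directly onto HPLC with UV detection; run twice per compound. t1/2 = ln(2)/b, where b is the slope of ln(remaining parent fraction) versus time (one-phase decay).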

[5] = test system: vancomycin resistant Enterococcus (VRE); test: MIC against additional organisms; type: cell-based
E. coli K12 = test: MIC against additional organisms; type: cell-based
[6] = test system: Streptococcus pyogenes (GAS 5448); test: MIC against additional organisms; type: cell-based
[7] = test system: Streptococcus agalactiae (GBS COH1); test: MIC against additional organisms; type: cell-based
[8] = test system: HaCaT human keratinocytes; test: General cytotoxicity by lactate dehydrogenase; type: cell-based; settings: concentrations up to 1.6 mM, 24 h
[9] = test system: Staphylococcus aureus (TCH1516); test: MIC against additional organisms; type: cell-based
RAW murine macrophages = test: General cytotoxicity by lactate dehydrogenase; type: cell-based; settings: concentrations up to 1.6 mM, 24 h
[10] = Stability of ester promoiety in deuterated PBS buffer; type: physicochemical
Outline: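 Deuterated PBS pH 7.4 in D2O (NaCl 137 mM, KCl 2.7 mM, Na2HPO4 10.1 mM, KH2PO4 1.8 mM). Test compound (1.0 mg, 4 μmol) dissolved in 800 μL of this buffer in an NMR tube and held at 37 °C. 1H NMR taken at 30 min, 1 h, 4 h, 24 h and 48 h. Decomposition judged from the integration ratio of impurity to parent signals.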

human MK = settings: at concentrations that effectively inhibit the S. pneumoniae system; cited from earlier work
[11] = Stability of prospective decomposition intermediates of 23 in PBS buffer; type: physicochemical
[12] = t1/2 (min) of carbonate analogues in human plasma, footnote a: hydrolysis occurred only at carbonate promoieties
[13] = Streptococcus pneumoniae, TIGR4, 24 h
[14] = t1/2 (min) of benzyl amide and ester analogues in human plasma, footnote a: hydrolysis occurred only at the acetyl promoiety

6-fluoromevalonate
block of the related bioactivity of mevalonate [1]: completely blocks

CC1(CC(=O)Oc2ccccc2)CCOC(=O)O1 (stereo not shown) [9a, Phenyl 2-(4-methyl-2-oxo-1,3-dioxan-4-yl)acetate]
half-life at 4 mM [2, 12]: < 0.05 h

CC1(CC(=O)Oc2ccc(F)cc2)CCOC(=O)O1 (stereo not shown) [9b, 4-Fluorophenyl 2-(4-methyl-2-oxo-1,3-dioxan-4-yl)acetate]
half-life at 4 mM [2, 12]: < 0.05 h

CC1(CC(=O)Nc2ccccc2)CCOC(=O)O1 (stereo not shown) [10a, 2-(4-Methyl-2-oxo-1,3-dioxan-4-yl)-N-phenylacetamide]
half-life at 4 mM [2, 12]: < 0.05 h

CC1(CC(=O)NCc2ccccc2)CCOC(=O)O1 (stereo not shown) [10b, N-Benzyl-2-(4-methyl-2-oxo-1,3-dioxan-4-yl)acetamide]
integration ratio of each enantiomer ([3]; at 4 min): 48/52
integration ratio of each enantiomer ([3]; at 8 min): 46/54
half-life at 4 mM [2, 12]: 0.133 h

CC1(CC(=O)NCc2ccc(F)cc2)CCOC(=O)O1 (stereo not shown) [10c, N-(4-Fluorobenzyl)-2-(4-methyl-2-oxo-1,3-dioxan-4-yl)acetamide]
half-life at 4 mM [2, 12]: 0.133 h

O=C(CC1(CF)CCOC(=O)O1)OCc1ccc(F)cc1 (stereo not shown) [18a, 4-Fluorobenzyl 2-(4-(fluoromethyl)-2-oxo-1,3-dioxan-4-yl)acetate]
antibacterial activity against S. pneumoniae (in words) ([4]; S. pneumoniae, THB medium): generally inactive
MIC [4, 13]: > 1600 µM
half-life (Stability in PBS buffer): 26 h

O=C(CC1(CF)CCOC(=O)O1)OCc1ccc(F)cc1F (stereo not shown) [18b, 2,4-Difluorobenzyl 2-(4-(fluoromethyl)-2-oxo-1,3-dioxan-4-yl)acetate]
half-life (Stability in PBS buffer): 22 h

O=C(CC1(C(F)(F)F)CCOC(=O)O1)OCc1ccc(F)cc1 (stereo not shown) [25a, 4-Fluorobenzyl 2-(2-oxo-4-(trifluoromethyl)-1,3-dioxan-4-yl)acetate]
antibacterial activity against S. pneumoniae (in words) ([4]; S. pneumoniae, THB medium): marginally active
MIC [4, 13]: 1600 µM (≈ 538 µg/mL)
MIC ([5]; Enterococcus, VRE): > 1600 µM
MIC (E. coli K12; Escherichia coli, K12): > 1600 µM
MIC ([6]; Streptococcus pyogenes): > 1600 µM
MIC ([7]; Streptococcus agalactiae): > 1600 µM
half-life (Stability in PBS buffer): 6 h
general cytotoxicity (LDH release vs media alone) [8]: No evidence of general cytotoxicity
MIC ([9]; Staphylococcus aureus): > 1600 µM
general cytotoxicity (LDH release vs media alone) (RAW murine macrophages): No evidence of general cytotoxicity

O=C(CC1(C(F)(F)F)CCOC(=O)O1)OCc1ccc(F)cc1F (stereo not shown) [25b, 2,4-Difluorobenzyl 2-(2-oxo-4-(trifluoromethyl)-1,3-dioxan-4-yl)acetate]
half-life (Stability in PBS buffer): 5 h

O=C(CC1(C(F)(F)F)CCOC(c2ccccc2)O1)NCc1ccccc1 (stereo not shown) [32b, N-Benzyl-2-(2-phenyl-4-(trifluoromethyl)-1,3-dioxan-4-yl)acetamide]
antibacterial activity against S. pneumoniae (in words) ([4]; S. pneumoniae, THB medium): lack activity
MIC [4, 13]: > 1600 µM

CC(=O)OCCC(O)(CF)CC(=O)NCc1ccccc1 (stereo not shown) [38a, 5-(Benzylamino)-3-(fluoromethyl)-3-hydroxy-5-oxopentyl acetate]
MIC [4, 13]: > 1600 µM
half-life at 4 mM [2, 14]: 0.333 to 0.5 h

COC(=O)CC(O)(CF)CCOC(C)=O (stereo not shown) [38b, Methyl 5-acetoxy-3-(fluoromethyl)-3-hydroxypentanoate]
MIC [4, 13]: > 1600 µM

CCOC(=O)CC(O)(CF)CCOC(C)=O (stereo not shown) [38c, Ethyl 5-acetoxy-3-(fluoromethyl)-3-hydroxypentanoate]
decomposition after 48 h ([10]; deuterated PBS buffer pH 7.4, 37 °C, 48 h, 1H NMR integration ratio): less than 5%
half-life ([10]; deuterated PBS buffer, pH 7.4): > 48 h
MIC [4, 13]: > 1600 µM

C[C@@](O)(CCOP(=O)(O)OP(=O)(O)O)CC(=O)O [DPM, 5-diphosphomevalonate]
inhibition of human MK (human MK): not inhibited

CC1(CC(=O)OCc2ccccc2)CCOC(=O)O1 (stereo not shown) [compound 4, Benzyl 2-(4-methyl-2-oxo-1,3-dioxan-4-yl)acetate]
integration ratio of each enantiomer ([3]; at 2 min): 35/65
integration ratio of each enantiomer ([3]; at 4 min): 41/59
half-life (Stability in PBS buffer): > 48 h
half-life at 4 mM [2, 12]: 0.0667 h

O=C(CC1(CF)CCOC(=O)O1)OCc1ccccc1 (stereo not shown) [compound 16, Benzyl 2-(4-(fluoromethyl)-2-oxo-1,3-dioxan-4-yl)acetate]
antibacterial activity against S. pneumoniae (in words) ([4]; S. pneumoniae, THB medium): generally inactive
MIC [4, 13]: > 1600 µM
half-life (Stability in PBS buffer): 25 h

O=C(CC1(C(F)(F)F)CCOC(=O)O1)OCc1ccccc1 (stereo not shown) [compound 23, Benzyl 2-(2-oxo-4-(trifluoromethyl)-1,3-dioxan-4-yl)acetate]
half-life (Stability in PBS buffer): 5 h

O=C1CC(O)(C(F)(F)F)CCO1 (stereo not shown) [compound 26, 4-Hydroxy-4-(trifluoromethyl)tetrahydro-2H-pyran-2-one]
half-life [11]: ~1 min
MIC ([4]; Streptococcus pneumoniae, TIGR4): 800 µM (≈ 147 µg/mL)
MIC [4, 13]: 800 µM (≈ 147 µg/mL)
MIC ([5]; Enterococcus, VRE): > 1600 µM
MIC (E. coli K12; Escherichia coli, K12): > 1600 µM
MIC ([6]; Streptococcus pyogenes): 200 µM (≈ 36.8 µg/mL)
MIC ([7]; Streptococcus agalactiae): 800 µM (≈ 147 µg/mL)
general cytotoxicity (LDH release vs media alone) [8]: No evidence of general cytotoxicity
MIC ([9]; Staphylococcus aureus): > 1600 µM
general cytotoxicity (LDH release vs media alone) (RAW murine macrophages): No evidence of general cytotoxicity

O=C1CC(O)(CF)CCO1 (stereo not shown) [compound 28, 6-fluoromevalolactone]
potency relative to 6,6,6-trifluoromevalolactone (26) ([4]; S. pneumoniae MIC ratio): 4 fold
MIC ([4]; S. pneumoniae, THB media): 200 µM (≈ 29.6 µg/mL)
MIC ([4]; S. pneumoniae, THB medium, 24 h, 37 °C, lowest drug concentration that reduced growth by 80% or more): 200 µM (≈ 29.6 µg/mL)
MIC ([5]; vancomycin resistant Enterococcus (VRE)): > 1600 µM
MIC (E. coli K12; E. coli K12): > 1600 µM
MIC ([6]; Streptococcus pyogenes (GAS 5448)): > 1600 µM
MIC ([7]; Streptococcus agalactiae (GBS COH1)): > 1600 µM
MIC ([9]; Staphylococcus aureus (TCH1516)): > 1600 µM

CC(O)(CCO)CC(=O)NCc1c(F)c(F)c(F)c(F)c1F (stereo not shown) [compound 34, 3,5-Dihydroxy-3-methyl-N-((perfluorophenyl)methyl)pentanamide]
half-life ([2]; half-life in human plasma): > 2 h

CC(=O)OCCC(C)(O)CC(=O)NCc1c(F)c(F)c(F)c(F)c1F (stereo not shown) [compound 35, 3-Hydroxy-3-methyl-5-oxo-5-(((perfluorophenyl)methyl)amino)pentyl acetate]
half-life at 4 mM [2, 14]: 0.333 to 0.5 h

CC1(C)S[C@@H]2[C@H](NC(=O)Cc3ccccc3)C(=O)N2[C@H]1C(=O)O [penicillin G, reference compound]
MIC ([5]; Enterococcus, VRE): < 12.5 µM
MIC (E. coli K12; Escherichia coli, K12): < 12.5 µM
MIC ([6]; Streptococcus pyogenes): < 12.5 µM
MIC ([7]; Streptococcus agalactiae): < 12.5 µM
MIC ([9]; Staphylococcus aureus): < 12.5 µM

CN[C@H](CC(C)C)C(=O)N[C@H]1C(=O)N[C@@H](CC(N)=O)C(=O)N[C@H]2C(=O)N[C@H]3C(=O)N[C@H](C(=O)N[C@H](C(=O)O)c4cc(O)cc(O)c4-c4cc3ccc4O)[C@H](O)c3ccc(c(Cl)c3)Oc3cc2cc(c3O[C@@H]2O[C@H](CO)[C@@H](O)[C@H](O)[C@H]2O[C@H]2C[C@](C)(N)[C@H](O)[C@H](C)O2)Oc2ccc(cc2Cl)[C@H]1O [vancomycin, reference compound]
MIC ([5]; Enterococcus, VRE): < 12.5 µM
MIC (E. coli K12; Escherichia coli, K12): < 12.5 µM
MIC ([6]; Streptococcus pyogenes): < 12.5 µM
MIC ([7]; Streptococcus agalactiae): < 12.5 µM
MIC ([9]; Staphylococcus aureus): < 12.5 µM
